From PubChem BioAssay
The entries come from a sample that favours hits as a whole.
TLR4-MyD88 BLA = TLR4-MyD88 interaction inhibition in cells; inhibition, % at 8.4 µM; AID 861; hit rate 0.18% among 200,000; O00206+Q99836; HeLa CL3-4 TLR4/MyD88 BLA complementation, FRET ratio; in the data active = inhibition above about 25%
Target sequence (O00206 whole entry, looked up): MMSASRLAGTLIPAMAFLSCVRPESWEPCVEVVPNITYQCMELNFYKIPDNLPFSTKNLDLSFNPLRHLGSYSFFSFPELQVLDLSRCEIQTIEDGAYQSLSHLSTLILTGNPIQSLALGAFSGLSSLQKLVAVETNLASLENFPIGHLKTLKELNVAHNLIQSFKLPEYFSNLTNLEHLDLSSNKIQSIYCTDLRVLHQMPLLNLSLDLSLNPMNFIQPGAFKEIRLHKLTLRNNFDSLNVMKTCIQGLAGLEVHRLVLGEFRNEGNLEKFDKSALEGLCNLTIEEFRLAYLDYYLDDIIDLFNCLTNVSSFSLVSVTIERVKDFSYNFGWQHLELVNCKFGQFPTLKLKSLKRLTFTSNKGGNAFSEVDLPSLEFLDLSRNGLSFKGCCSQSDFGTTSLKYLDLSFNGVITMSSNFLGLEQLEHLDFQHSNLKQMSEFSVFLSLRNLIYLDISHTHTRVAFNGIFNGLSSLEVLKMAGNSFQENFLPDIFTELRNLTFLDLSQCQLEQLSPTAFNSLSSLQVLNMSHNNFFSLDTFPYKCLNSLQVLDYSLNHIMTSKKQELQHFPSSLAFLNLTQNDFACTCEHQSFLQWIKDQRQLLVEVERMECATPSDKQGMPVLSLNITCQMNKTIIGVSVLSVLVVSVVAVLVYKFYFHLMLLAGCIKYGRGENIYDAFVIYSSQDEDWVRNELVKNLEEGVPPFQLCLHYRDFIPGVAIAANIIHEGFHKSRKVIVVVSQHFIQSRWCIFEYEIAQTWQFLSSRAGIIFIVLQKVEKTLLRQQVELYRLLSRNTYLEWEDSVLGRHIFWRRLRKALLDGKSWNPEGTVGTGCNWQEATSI
Target sequence (Q99836 whole entry, looked up): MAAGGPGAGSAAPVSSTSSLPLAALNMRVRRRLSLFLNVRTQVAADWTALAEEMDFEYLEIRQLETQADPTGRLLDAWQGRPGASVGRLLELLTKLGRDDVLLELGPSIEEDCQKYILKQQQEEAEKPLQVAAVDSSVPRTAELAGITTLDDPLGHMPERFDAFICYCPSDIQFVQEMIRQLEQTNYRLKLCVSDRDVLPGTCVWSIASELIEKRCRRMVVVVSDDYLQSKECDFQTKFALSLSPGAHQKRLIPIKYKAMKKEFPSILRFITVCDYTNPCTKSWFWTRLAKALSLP
CHOP inhibitor = blocks CHOP induction under ER stress; CHO-K1 CHOP-promoter luciferase, tunicamycin-induced, 15-18 h; inhibition, % at 10 µM; hit rate 3.8% among 220,000; AID 2732;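 active = compounds that reduced the stress-induced luciferase reporter signal by more than about 70% of percent inhibition, limit read from the data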
CHOP UPR activ = activators of apoptotic arm of unfolded protein response (CHOP); hit rate 0.34% among 330,000; CHO-CHOP luciferase reporter, UPR activation, luminescence; percent of tunicamycin response over DMSO baseline; AID 449763; activation, % at 10 µM;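 active = at 10 µM dose, activation of 40% or more, normalized to positive control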
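Assay system: CHO cells with stable CHOP pathway luciferase reporter; Buffer or medium: F12 plus 10% serum; Times: 16-18 h cell attachment, then 6 h compound exposure, 37 °C; Signal: luciferase luminescence; Read-out basis: percent activation relative to tunicamycin control; Control set: tunicamycin high control, DMSO low control.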
NOD2-RIPK2 inh = inhibitors of human NOD2-RIPK2 interaction | hit rate 0.38% among 360,000 | inhibition, % at 4.98 µM | CHO BLA complementation NOD2-RIPK2, CCF4 ratio; in the data active = inhibition above about 21%
XBP1 UPR activ = activators of adaptive arm of unfolded protein response (XBP1); CHO-XBP1 luciferase reporter, IRE1-XBP1 UPR activation, luminescence; percent of tunicamycin response, DMSO as zero; activation, % at 20 µM; hit rate 0.33% among 330,000; AID 463104;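 active = versus positive control, 20 µM dose yields 30% or more activation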
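incubation = overnight seeding at 37 °C, 6 h compound treatment at 37 °C | assay system = CHO-XBP1 cells stably carrying IRE1-XBP1-driven luciferase reporter | input = 1000 cells per well | detection = luciferase luminescence | dosing = single point, 20 µM final compound, 1% DMSO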
TLR9-MyD88 block = TLR9-MyD88 interaction inhibition; Q9NR96+Q99836; CHO BLA complementation TLR9-MyD88, CCF4 FRET ratio; inhibition, % at 4.98 µM; hit rate 0.21% among 340,000; AID 504734;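 active = inhibition above the mean over all tested compounds plus 3 SD, cut at about 21% in these data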
CHOP confirm = confirmation of CHOP induction inhibitors. shares compounds with CHOP inhibitor. inhibition, % at 10 µM. hit rate 45% among 2,100. CHO-CHOP promoter luciferase reporter, tunicamycin-induced, luminescence. AID 504437;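 active = mean of three repeat readings of reporter signal inhibition above a set limit, cut at about 70% in these data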
Hits are given with their value; - = inactive; . = no result given.

SMILES | TLR4-MyD88 BLA | CHOP inhibitor | CHOP UPR activ | NOD2-RIPK2 inh | XBP1 UPR activ | TLR9-MyD88 block | CHOP confirm
CCOC(=O)c1c(-c2ccc(C)cc2)csc1NC1=NS(=O)(=O)c2ccccc21 | - | 100.8 | - | - | - | - | -
CCC(C(=O)NCc1ccccc1)n1c(C2CCN(C(C)=O)CC2)nc2ccccc21 (configuration not stated) | . | . | . | - | . | . | .
Cc1cc(N=Cc2c(O)n(-c3ccc(C)c(C)c3)c(=O)c3ccccc23)no1 | - | - | . | . | . | . | .
CCCCOc1ccc(S(=O)(=O)NC(=O)C2(C)CCN2C(=O)c2c(C)noc2C)cc1 (configuration not stated) | . | . | . | - | . | . | .
COCCCN1C(=O)C(CC(=O)NC2CCCC2)CC(C(=O)N(C(C)C)C(C)C)=C1C (configuration not stated) | . | . | . | - | . | . | .
COc1ccc(CCN2CC(C(=O)N(C)CC(=O)Nc3ccc(F)c(F)c3F)CC2=O)cc1OC (configuration not stated) | . | . | . | - | . | - | .
CCCC(=O)NC(Nc1cc(C(F)(F)F)ccc1Cl)C(Cl)(Cl)Cl (configuration not stated) | - | 97 | - | - | - | - | -
C#Cc1cccc(Nc2nc(NC(C)C)nc3ccsc23)c1 | . | . | . | - | . | . | .
COc1ccccc1CCNC(=O)c1cc(-c2ccncc2)nc2ccc(Br)cc12 | - | 104 | . | - | . | - | -
O=S(=O)(c1cccc2c(Cl)cccc12)N1CCCNCC1 | . | - | . | . | . | . | .
CCCNC(=O)C1(C)CCN(Cc2cc(C(F)(F)F)ccc2Cl)C1 (configuration not stated) | . | . | . | - | . | . | .
CCNC(=O)c1cc2c(c(-c3cccc(-c4cccnc4)c3)n1)[C@H](CCO)N(S(C)(=O)=O)C2 | . | . | . | - | . | . | .
Cc1cccc(NC(=O)NCc2ccc3c(c2)cc(C)n3C)c1 | - | 106 | - | - | - | - | -
Cc1ccc(/C=N/n2c(C3CCCCC3)n[nH]c2=S)s1 | - | 105 | - | - | - | - | 96
CCOC(=O)C1=C(O)c2ccccc2C(=O)/C1=C\c1ccc(C)cc1 | - | - | . | - | . | - | .
Cc1cc(NC(=O)C2CCCCC2)n(-c2nc3ccccc3[nH]2)n1 | - | 102.1 | - | - | - | - | -
O=C1CC(c2ccccc2)CC(O)=C1C=Nc1ccccc1 (configuration not stated) | - | - | - | - | - | . | .
NS(=O)(=O)c1ccc(N2N=C(c3ccccc3)CC2c2ccc(F)cc2)cc1 (configuration not stated) | - | 104.7 | - | - | - | - | -
Cc1ccc(OCc2nc(-c3ccc(Cl)cc3)n[nH]2)cc1 | - | 99.9 | - | - | - | - | -
CS(=O)(=O)N1CCN(c2ccccc2NC(=O)c2cccs2)CC1 | - | - | - | - | - | - | .
CC(=O)OCCCNc1cc(Sc2ccc(Cl)cc2)c2nonc2c1[N+](=O)[O-] | - | 109 | . | - | . | - | 114
CC1CCCCN1C(=O)CSc1nnc2c(n1)[nH]c1ccc(F)cc12 (configuration not stated) | . | . | - | - | - | - | .
O=C(COc1ccccc1)Nc1nnc(COc2ccccc2)s1 | . | . | - | - | - | - | .
COC(=O)C(C(=O)OC)C1CCCCC1NS(=O)(=O)c1ccc(C)cc1 (configuration not stated) | . | . | . | - | . | . | .
COc1ccc(/C=C2/SC(=O)N(CC(=O)NCCC(C)C)C2=O)cc1OC | - | 100.4 | - | - | - | - | -
SMILES | TLR4-MyD88 BLA | CHOP inhibitor | CHOP UPR activ | NOD2-RIPK2 inh | XBP1 UPR activ | TLR9-MyD88 block | CHOP confirm
Cc1cc2c(cc1C)CSC(c1c(O)ccc3ccccc13)SC2 | - | 111.8 | - | - | - | - | 115.9
NC(=O)c1ccc(C(F)(F)F)n(Cc2c(Cl)cccc2Cl)c1=O | - | 101.8 | - | - | - | - | 112.1
C=C(C(=O)c1ccccc1)C(C)C(=C)C(=O)c1ccccc1 | - | 99.5 | . | - | . | - | 109.7
O=Cc1ccc(Sc2nnc(-c3ccccc3)o2)c([N+](=O)[O-])c1 | - | 96.7 | - | - | - | - | -
CC(C)c1ccccc1NC(=O)COc1ccc(C(=O)NCCc2ccccc2)cc1 | - | 106.7 | - | - | - | - | -
Cc1ccc(SCCNS(=O)(=O)c2ccc(F)cc2)cc1 | - | 97.4 | - | - | - | - | -
CN(C)c1nc(N)nc(CSc2nnnn2-c2ccccc2)n1 | - | - | - | - | - | - | .
COc1cc(/C=N/N2CCN(C3c4ccccc4-c4ccccc43)CC2)ccc1O | - | 106 | - | - | - | - | -
O=C(c1cc(-c2ccc(Br)cc2)nc2ccccc12)N1CCN(c2ccccc2O)CC1 | . | . | - | - | - | - | .
COc1ccccc1/C=C\C=N\n1c(C2CCCCC2)n[nH]c1=S | - | 108 | - | - | - | - | -
Cc1ccc(S(=O)(=O)NC[C@H]2O[C@@H](n3ccc(N)nc3=O)[C@H](O)[C@@H]2O)s1 | . | . | . | - | . | - | .
O=C1NC[C@@H](CCCCN2C[C@H](Cc3ccc(O)cc3)N(CCC3CCCCC3)C(=O)C2=O)N(Cc2ccccc2)C1=O | . | . | . | - | . | . | .
CNC(=O)C[C@H]1C(=O)N(c2ccc(Br)cc2)C[C@@H]1CSC | . | . | . | - | . | - | .
C=CCn1c(SCC(=O)NCCO)nc2sc(C)c(C)c2c1=O | - | - | - | - | - | - | .
COCCNc1nc(Oc2ccc(C(N)=O)cc2)c2sccc2n1 | . | . | . | - | . | . | .
Cc1nn(-c2ccccc2)c(OC(=O)c2cccs2)c1S(=O)(=O)c1ccccc1 | - | 106 | - | - | - | - | -
Cc1ccc(S(=O)(=O)/N=C2/C=C(Sc3ncn[nH]3)C(=O)c3ccccc32)c(C)c1 | - | 109 | . | . | . | . | -
COC(=O)/C=C1\OCc2cc(C)ccc21 | . | . | . | - | . | . | .
Cc1cccc(C)c1-n1nnnc1C(c1cccs1)N1CCN(C/C=C/c2ccccc2)CC1 (configuration not stated) | . | . | . | - | . | . | .
CCN(CC(=O)Nc1cc(Cl)ccc1-n1cncn1)Cc1nc2ccccc2c(=O)[nH]1 | . | . | - | - | - | - | .
Cc1cccc(N2CCN(C(=O)Cn3nc(C)n4cccc4c3=O)CC2C)c1 (configuration not stated) | . | . | - | - | - | - | .
Cc1ccc(N(c2ncnc(N)c2[N+](=O)[O-])C2CCCCC2)cc1 | - | 105.4 | - | - | - | - | 99.7
CCOc1ccc(/C=C/C2=Cc3c(sc(NC(=O)CSc4n[nH]c(N)n4)c3C#N)C(C)(C)C2)cc1 | - | 108.7 | - | - | - | - | 115.6
O=C(O)Cn1nnc(-c2ccccc2)c1COc1ccccc1 | . | . | . | - | . | . | .
C=CCN1C(=O)/C(=C/c2ccc(OC(C)=O)c(OCC)c2[N+](=O)[O-])SC1=S | - | 100.5 | . | - | . | - | 113.9
Cc1ccc(C)c(NC(=O)C2CC3c4ccccc4C2c2ccccc23)c1 (configuration not stated) | - | 98.8 | - | - | - | - | -
